Test results from ChEMBL document CHEMBL1121611, “Synthesis and antileukemic activity of 1-methyl-2,5-diphenyl-3,4-bis(hydroxymethyl)-, 1,2,3-triphenyl-4,5-bis(hydroxymethyl)-, and 1-methyl-2,3-diphenyl-4,5-bis(hydroxymethyl)pyrrole bis(N-methylcarbamate)” (1980).

Tests used:
Format in all cases: functional, Mus musculus
P388 [1] = test: Animal weight loss was tested for P388 Lymphocytic Leukemia and measured for change in weight, in treated and control mice at dose of 100 mg/kg; set-up: unit not given here
Summary of the method: (§1)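 P388 leukemia was induced by ip inoculation of ascitic fluid containing ca. 6 × 10^6 cells into male CD1F1 mice. Drug was given ip as a distilled water–Tween 80 suspension, nine daily doses starting 24 h after tumor inoculation. Body weight change was recorded on day 5, i.e. 4 days after the first injection, in treated and untreated control groups.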

P388 [2] = test: Animal weight loss was tested for P388 Lymphocytic Leukemia and measured for change in weight, in treated and control mice at dose of 6.25 mg/kg; summary of the method: as §1
P388 [3] = test: Animal weight loss was tested for P388 Lymphocytic Leukemia and measured for change in weight, in treated and control mice at dose of 12.5 mg/kg; set-up: unit not given here; summary of the method: as §1
P388 [4] = test: Toxicity against P388 Lymphocytic Leukemia and measured for number of mice survived after five days of 100 mg/kg drug administration out of 6 mice tested
Summary of the method: (§2)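 Male CD1F1 mice given ip ascitic fluid with ca. 6 × 10^6 P388 cells, then ip dosing in a distilled water-Tween 80 suspension, nine daily doses beginning 24 h post-inoculation. Surviving mice counted on day 5, i.e., 4 days after the first compound injection.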

P388 [5] = test: Compound was tested against P388 Lymphocytic Leukemia for %survival of mice measured as treated versus control at dose of 50 mg/kg
Summary of the method: (§3)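 Male CD1F1 mice inoculated ip with ascitic fluid holding ca. 6 × 10^6 P388 cells. Drug given ip as a distilled water-Tween 80 suspension, nine daily doses starting 24 h after tumor inoculation. Median survival time of treated mice compared with untreated controls and expressed as % T/C; % T/C ≥ 120 counted as significant.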

P388 [6] = test: Toxicity against P388 Lymphocytic Leukemia and measured for number of mice survived after five days of 6.25 mg/kg drug administration out of 6 mice tested; summary of the method: as §2
P388 [7] = test: Animal weight loss was tested for P388 Lymphocytic Leukemia and measured for change in weight, in treated and control mice at dose of 50 mg/kg; set-up: unit not given here; summary of the method: as §1
P388 [8] = test: Compound was tested against P388 Lymphocytic Leukemia for %survival of mice measured as treated versus control at dose of 100 mg/kg; summary of the method: as §3
P388 [9] = test: Toxicity against P388 Lymphocytic Leukemia and measured for number of mice survived after five days of 12.5 mg/kg drug administration out of 6 mice tested; summary of the method: as §2
P388 [10] = test: Compound was tested against P388 Lymphocytic Leukemia for %survival of mice measured as treated versus control at dose of 12.5 mg/kg; summary of the method: as §3
P388 [11] = test: Compound was tested against P388 Lymphocytic Leukemia for %survival of mice measured as treated versus control at dose of 6.25 mg/kg; summary of the method: as §3
P388 [12] = test: Animal weight loss was tested for P388 Lymphocytic Leukemia and measured for change in weight, in treated and control mice at dose of 25 mg/kg; set-up: unit not given here; summary of the method: as §1
P388 [13] = test: Toxicity against P388 Lymphocytic Leukemia and measured for number of mice survived after five days of 25 mg/kg drug administration out of 6 mice tested; summary of the method: as §2
P388 [14] = test: Toxicity against P388 Lymphocytic Leukemia and measured for number of mice survived after five days of 50 mg/kg drug administration out of 6 mice tested; summary of the method: as §2
P388 [15] = test: Compound was tested against P388 Lymphocytic Leukemia for %survival of mice measured as treated versus control at dose of 25 mg/kg; summary of the method: as §3
P388 [16] = test: Toxicity was tested for P388 Lymphocytic Leukemia and measured for number of mice survived after five days of 40 mg/kg drug administration out of 6 mice tested
P388 [17] = test: Compound was tested against P388 Lymphocytic Leukemia for %survival of mice measured as treated versus control at dose of 40 mg/kg
P388 [18] = test: Animal weight loss was tested for P388 Lymphocytic Leukemia and measured for change in weight, in treated and controlled mice at dose of 20 mg/kg
P388 [19] = test: Animal weight loss was tested for P388 Lymphocytic Leukemia and measured for change in weight, in treated and control mice at dose of 2.5 mg/kg
P388 [20] = test: Toxicity against P388 Lymphocytic Leukemia and measured for change in weight, in treated and controlled mice at dose of 40 mg/kg
P388 [21] = test: Compound was tested against P388 Lymphocytic Leukemia for %survival of mice measured as treated versus control at dose of 20 mg/kg
P388 [22] = test: Animal weight loss was tested for P388 Lymphocytic Leukemia and measured for change in weight, in treated and control mice at dose of 5 mg/kg
P388 [23] = test: Toxicity was tested for P388 Lymphocytic Leukemia and measured for number of mice survived after five days of 10 mg/kg drug administration out of 6 mice tested
P388 [24] = test: Compound was tested against P388 Lymphocytic Leukemia for %survival of mice measured as treated versus control at dose of 5 mg/kg
P388 [25] = test: Toxicity was tested for P388 Lymphocytic Leukemia and measured for number of mice survived after five days of 20 mg/kg drug administration out of 6 mice tested
P388 [26] = test: Animal weight loss was tested for P388 Lymphocytic Leukemia and measured for change in weight, in treated and control mice at dose of 10 mg/kg
P388 [27] = test: Compound was tested against P388 Lymphocytic Leukemia for %survival of mice measured as treated versus control at dose of 10 mg/kg
P388 [28] = test: Toxicity against P388 Lymphocytic Leukemia and measured for number of mice survived after five days of 2.5 mg/kg drug administration out of 6 mice tested
P388 [29] = test: Toxicity against P388 Lymphocytic Leukemia and measured for number of mice survived after five days of 5 mg/kg drug administration out of 6 mice tested
P388 [30] = test: Compound was tested against P388 Lymphocytic Leukemia for %survival of mice measured as treated versus control at dose of 2.5 mg/kg
P388 [31] = test: Toxicity against P388 Lymphocytic Leukemia and measured for number of female mice survived after five days of 25 mg/kg drug administration out of 6 mice tested
P388 [32] = test: Toxicity against P388 Lymphocytic Leukemia and measured for number of female mice survived after five days of 6.25 mg/kg drug administration out of 6 mice tested
P388 [33] = test: Toxicity against P388 Lymphocytic Leukemia and measured for number of female mice survived after five days of 12.5 mg/kg drug administration out of 6 mice tested
P388 [34] = test: Animal weight loss was tested for P388 Lymphocytic Leukemia and measured for change in weight, in treated and control mice at dose of 200 mg/kg; summary of the method: as §1
P388 [35] = test: Toxicity against P388 Lymphocytic Leukemia and measured for number of mice survived after five days of 200 mg/kg drug administration out of 6 mice tested; summary of the method: as §2
P388 [36] = test: Compound was tested against P388 Lymphocytic Leukemia for %survival of mice measured as treated versus control at dose of 200 mg/kg; summary of the method: as §3
P388 [37] = test: Animal weight loss was tested for P388 Lymphocytic Leukemia and measured for change in weight, in treated and control mice at dose of 1.56 mg/kg; summary of the method: as §1
P388 [38] = test: Compound was tested against P388 Lymphocytic Leukemia for %survival of mice measured as treated versus control at dose of 3.13 mg/kg; summary of the method: as §3
P388 [39] = test: Toxicity against P388 Lymphocytic Leukemia and measured for number of mice survived after five days of 3.13 mg/kg drug administration out of 6 mice tested; summary of the method: as §2
P388 [40] = test: Toxicity against P388 Lymphocytic Leukemia and measured for number of mice survived after five days of 1.56 mg/kg drug administration out of 6 mice tested; summary of the method: as §2
P388 [41] = test: Animal weight loss was tested for P388 Lymphocytic Leukemia and measured for change in weight, in treated and control mice at dose of 3.13 mg/kg; summary of the method: as §1
P388 [42] = test: Compound was tested against P388 Lymphocytic Leukemia for %survival of mice measured as treated versus control at dose of 1.56 mg/kg; summary of the method: as §3
P388 [43] = test: Toxicity was tested for P388 Lymphocytic Leukemia and measured for number of mice survived after five days of 25 mg/kg drug administration out of 6 mice tested; summary of the method: as §2
P388 [44] = test: tested for toxity against P388 Lymphocytic Leukemia and measured for number of mice survived after five days of 12.5 mg/kg drug administration out of 6 mice tested; summary of the method: as §2

Compound: CNC(=O)OCc1c(COC(=O)NC)c(-c2ccccc2)n(C)c1C
- Weight loss (P388 [1]): -6
- Weight loss (P388 [2]): -2.5
- Weight loss (P388 [3]): -3.3
- No. of mice survived (P388 [4]): 5
- T/C (P388 [5]): 90%
- No. of mice survived (P388 [6]): 6
- Weight loss (P388 [7]): -4.6
- T/C (P388 [8]): <70%
- No. of mice survived (P388 [9]): 6
- T/C (P388 [10]): 130%
- T/C (P388 [11]): 135%
- Weight loss (P388 [12]): -3.9
- No. of mice survived (P388 [13]): 6
- No. of mice survived (P388 [14]): 6
- T/C (P388 [15]): 145%

Compound: CNC(=O)OCc1c(COC(=O)NC)c(-c2ccccc2)n(C)c1-c1ccccc1
- No. of mice survived (P388 [16]): 6
- T/C (P388 [17]): 124%
- Weight loss (P388 [18]): -2.8
- Weight loss (P388 [19]): -1.1
- Weight loss (P388 [20]): -4.4
- T/C (P388 [21]): 205%
- Weight loss (P388 [22]): -1
- No. of mice survived (P388 [23]): 6
- T/C (P388 [24]): 135%
- No. of mice survived (P388 [25]): 6
- Weight loss (P388 [26]): -2.1
- T/C (P388 [27]): 164%
- No. of mice survived (P388 [28]): 6
- No. of mice survived (P388 [29]): 6
- T/C (P388 [30]): 135%

Compound: CNC(=O)OCc1c(COC(=O)NC)c(C)n(-c2ccccc2)c1C
- No. of mice survived (P388 [31]): 6
- No. of mice survived (P388 [32]): 5
- T/C (P388 [10]): 145%
- T/C (P388 [11]): 134%
- T/C (P388 [15]): 148%
- No. of mice survived (P388 [33]): 5

Compound: CNC(=O)OCc1c(-c2ccccc2)c(-c2ccccc2)n(-c2ccccc2)c1COC(=O)NC
- Weight loss (P388 [34]): -2.4
- Weight loss (P388 [1]): -0.6
- No. of mice survived (P388 [35]): 6
- Weight loss (P388 [3]): -0.2
- No. of mice survived (P388 [4]): 6
- T/C (P388 [5]): 126%
- T/C (P388 [36]): 171%
- Weight loss (P388 [7]): -1.1
- T/C (P388 [8]): 144%
- No. of mice survived (P388 [9]): 6
- T/C (P388 [10]): 110%
- Weight loss (P388 [12]): 0.1
- No. of mice survived (P388 [13]): 6
- No. of mice survived (P388 [14]): 6
- T/C (P388 [15]): 117%

Compound: CNC(=O)OCc1c(-c2ccccc2)c(-c2ccccc2)n(C)c1COC(=O)NC
- Weight loss (P388 [1]): -6.1
- Weight loss (P388 [2]): -1.1
- Weight loss (P388 [3]): -1.4
- No. of mice survived (P388 [4]): 5
- Weight loss (P388 [37]): -2.3
- T/C (P388 [38]): 128%
- T/C (P388 [5]): 160%
- No. of mice survived (P388 [6]): 6
- Weight loss (P388 [7]): -2.5
- No. of mice survived (P388 [9]): 6
- No. of mice survived (P388 [39]): 6
- No. of mice survived (P388 [40]): 6
- T/C (P388 [10]): 164%
- T/C (P388 [11]): 138%
- Weight loss (P388 [41]): -0.8
- Weight loss (P388 [12]): -3.2
- No. of mice survived (P388 [13]): 6
- No. of mice survived (P388 [14]): 6
- T/C (P388 [42]): 102%
- T/C (P388 [15]): 160%

Compound: CNC(=O)OCc1c(-c2ccccc2)c(-c2ccccc2)n(-c2ccc(OC)cc2)c1COC(=O)NC
- Weight loss (P388 [34]): -1.3
- Weight loss (P388 [1]): -1
- No. of mice survived (P388 [35]): 6
- Weight loss (P388 [3]): 0.3
- No. of mice survived (P388 [4]): 6
- T/C (P388 [5]): 119%
- No. of mice survived (P388 [43]): 6
- T/C (P388 [36]): 135%
- Weight loss (P388 [7]): -0.8
- T/C (P388 [8]): 124%
- T/C (P388 [10]): 106%
- Weight loss (P388 [12]): 0.5
- No. of mice survived (P388 [14]): 6
- No. of mice survived (P388 [44]): 6
- T/C (P388 [15]): 119%
